Data published in article PMC4485437 (Biochemistry, 2015).

Legend:
VcMTAN (WT) [1] = target: T1, VcMTAN (WT) (Vibrio cholerae serotype O1, UniProt Q9KPI8); test: Luminescence-based steady-state kinetic assay; format: biochemical; conditions: substrate MTA
VcMTANA113P [2] = target: T2, VcMTANA113P (Vibrio cholerae serotype O1, UniProt Q9KPI8, A113P); test: Luminescence-based steady-state kinetic assay; format: biochemical; conditions: substrate MTA
VcMTANV153I [3] = target: T3, VcMTANV153I (Vibrio cholerae serotype O1, UniProt Q9KPI8, V153I); test: Luminescence-based steady-state kinetic assay; format: biochemical; conditions: substrate MTA
[4] = target: T4, VcMTANA113P/V153I (VcMTANDOUBLE) (Vibrio cholerae serotype O1, UniProt Q9KPI8, A113P/V153I); test: Luminescence-based steady-state kinetic assay; format: biochemical; conditions: substrate MTA
[5] = target: T5, VcMTANA113P/V153I/R158G (Vc[…]) (Vibrio cholerae serotype O1, UniProt Q9KPI8, A113P/R158G/V153I); test: Luminescence-based steady-state kinetic assay; format: biochemical; conditions: substrate MTA
EcMTAN [6] = target: T6, EcMTAN (Escherichia coli, UniProt P0AF12); test: Luminescence-based steady-state kinetic assay; format: biochemical; conditions: substrate MTA
Outline: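 His6-tagged enzyme was expressed in E. coli BL21(DE3) (1 mM IPTG, 37°C, 10 h) and purified on Ni-NTA. Product adenine was converted to ATP by excess yeast APRTase (20 microunits/well) and C. symbiosum PPDK (320 microunits/well), then read by luciferase luminescence at 570 nm. Enzyme 5–25 pM; reactions started with 0.02–1 μM MTA.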

[7] = system: E. coli DHFR (EcDHFR) Asp27Glu; conditions: Asp27Glu vs native EcDHFR; cited from earlier work
VcMTAN (WT) [8] = target: T1, VcMTAN (WT); test: Isothermal titration calorimetry; format: binding; conditions: 25°C; for ΔG: calculated from Ki*; for TΔS: from Gibbs free energy equation
Outline: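 Enzyme expressed in E. coli BL21(DE3) and Ni-NTA purified, then stripped of bound adenine by dialysis against phosphate buffer with activated charcoal. Sample cell held 60–120 μM dimer; test compound in dialysate was injected, degassed solutions, 25°C. Fit to a two-independent-site model gave ΔH per catalytic site. ΔG = RT ln Ki*, with Ki* from 0.8 mM MTA plus xanthine oxidase at 305 nm. −TΔS came from the Gibbs equation.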

VcMTANA113P [9] = target: T2, VcMTANA113P; test: Isothermal titration calorimetry; format: binding; conditions: for ΔH / ΔG / TΔS: 25°C; for ΔG: calculated from Ki*; for TΔS: from Gibbs free energy equation
VcMTANV153I [10] = target: T3, VcMTANV153I; test: Isothermal titration calorimetry; format: binding
[11] = target: T4, VcMTANA113P/V153I (VcMTANDOUBLE); test: Isothermal titration calorimetry; format: binding
[12] = target: T5, VcMTANA113P/V153I/R158G (Vc[…]); test: Isothermal titration calorimetry; format: binding; conditions: single site, 25°C
EcMTAN [13] = target: T6, EcMTAN; test: Isothermal titration calorimetry; format: binding; conditions: 25°C; for ΔG: calculated from Ki*; for TΔS: from Gibbs free energy equation
Outline: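 Copurified adenine stripped by dialysis against phosphate buffer with activated charcoal. 60–120 μM dimer in cell, dialysate as reference. Test compound in dialysate; solutions filtered and degassed. Titrated at 25°C. Isotherms fit to two independent sites; ΔH from integrated heat. ΔG = RT ln Ki*, using first-site […] from low-substrate luciferase-coupled assay. −TΔS from ΔG = ΔH − TΔS.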

VcMTAN (WT) [14] = target: T1, VcMTAN (WT); test: Titration of [14C]MTDIA to MTAN; format: binding; conditions: MTAN dimer 27−85 μM
VcMTANA113P [15] = target: T2, VcMTANA113P; test: Titration of [14C]MTDIA to MTAN; format: binding; conditions: MTAN dimer 27−33 μM
VcMTANV153I [16] = target: T3, VcMTANV153I; test: Titration of [14C]MTDIA to MTAN; format: binding; conditions: MTAN dimer 27−33 μM
[17] = target: T4, VcMTANA113P/V153I (VcMTANDOUBLE); test: Titration of [14C]MTDIA to MTAN; format: binding; conditions: MTAN dimer 27−33 μM
[18] = single site, 25°C, from Gibbs free energy equation

## 5′-methylthioadenosine [MTA]
VcMTAN (WT) [1]
  kcat: 0.18 ± 0.01 s⁻¹
VcMTAN (WT) [1]; first-catalytic site filling
  Km: 0.061 ± 0.006 µM
VcMTANA113P [2]
  kcat: 0.17 ± 0.01 s⁻¹
VcMTANA113P [2]; first-catalytic site filling
  Km: 0.262 ± 0.029 µM
VcMTANV153I [3]
  kcat: (7.9 ± 4) × 10^−3 s^−1
VcMTANV153I [3]; first-catalytic site filling
  Km: 0.43 ± 0.047 µM
[4]
  kcat: (7.4 ± 3) × 10^−2 s^−1
[4]; first-catalytic site filling
  Km: 0.202 ± 0.023 µM
[5]
  kcat: 0.11 ± 0.01 s⁻¹
[5]; first-catalytic site filling
  Km: 0.536 ± 0.122 µM
EcMTAN [6]
  kcat: 0.32 ± 0.01 s⁻¹
EcMTAN [6]; first-catalytic site filling
  Km: 0.139 ± 0.018 µM

## Nc1nc(=O)c2c([nH]1)NCC(CNc1ccc(C(=O)N[C@@H](CCC(=O)O)C(=O)O)cc1)=N2 [DHF, 7,8-dihydrofolate]
[7]
  KM(DHF) increase: 20 fold

## CSC[C@H]1CN(Cc2c[nH]c3c(N)ncnc23)C[C@@H]1O [MTDIA, 4′-deaza-1′-aza-2′-deoxy-1′-(9-[^14C]methylene)-Immucillin-A]
VcMTAN (WT) [8]; first site
  ΔH: -6.0 ± 0.2 kcal/mol
  ΔG: -15.8 ± 0.1 kcal/mol
  TΔS: -9.8 ± 0.2 kcal/mol
VcMTAN (WT) [8]; second site
  ΔH: -2.6 ± 0.3 kcal/mol
  ΔG: -14.3 ± 0.2 kcal/mol
  TΔS: -11.7 ± 0.4 kcal/mol
VcMTANA113P [9]; VcMTANA113P vs VcMTAN
  enthalpy of MTDIA binding less favorable than parent VcMTAN: 3 kcal/mol
VcMTANA113P [9]; first site
  ΔH: -2.9 ± 0.1 kcal/mol
  ΔG: -13.9 ± 0.1 kcal/mol
  TΔS: -11.0 ± 0.1 kcal/mol
VcMTANA113P [9]; second site
  ΔH: -1.8 ± 0.2 kcal/mol
  ΔG: -13.5 ± 0.8 kcal/mol
  TΔS: -11.7 ± 0.8 kcal/mol
VcMTANV153I [10]; VcMTANV153I vs VcMTANA113P
  enthalpy of MTDIA binding more favorable than that of VcMTANA113P: -2.0 kcal/mol
VcMTANV153I [10]; single site, 25°C
  ΔH: -4.9 ± 0.1 kcal/mol
VcMTANV153I [10]; [18]
  TΔS: -5.7 ± 0.2 kcal/mol
[11]; VcMTANDOUBLE vs VcMTANA113P
  enthalpy of MTDIA binding more favorable than that of VcMTANA113P: -1.0 kcal/mol
[11]; single site, 25°C
  ΔH: -3.9 ± 0.1 kcal/mol
[11]; single site, 25°C, calculated from Ki*
  ΔG: -15.7 ± 0.1 kcal/mol
[11]; [18]
  TΔS: -11.8 ± 0.1 kcal/mol
[12]
  ΔH: -4.8 ± 0.2 kcal/mol
[12]; calculated from Ki*
  ΔG: -13.3 ± 0.1 kcal/mol
[12]; from Gibbs free energy equation
  TΔS: -8.5 ± 0.2 kcal/mol
EcMTAN [13]; first site
  ΔH: -18.9 ± 0.2 kcal/mol
  ΔG: -17.4 ± 0.9 kcal/mol
  TΔS: 1.5 ± 0.9 kcal/mol
EcMTAN [13]; second site
  ΔH: -16.8 ± 0.2 kcal/mol
  ΔG: -10.2 ± 0.1 kcal/mol
  TΔS: 6.6 ± 0.2 kcal/mol
VcMTAN (WT) [14]
  binding of MTDIA* on titration to one or two catalytic sites per dimer: complete binding at the first site and near-stoichiometric binding at the second site
VcMTANA113P [15]
  binding of MTDIA* on titration to one or two catalytic sites per dimer: complete binding at the first site and near-stoichiometric binding at the second site
VcMTANV153I [16]
  binding of MTDIA* on titration to one or two catalytic sites per dimer: left more MTDIA* unbound as both the first and second sites were titrated
[17]
  binding of MTDIA* on titration to one or two catalytic sites per dimer: left more MTDIA* unbound as both the first and second sites were titrated

## CN(Cc1cnc2nc(N)nc(N)c2n1)c1ccc(C(=O)N[C@@H](CCC(=O)O)C(=O)O)cc1 [methotrexate]
[7]
  methotrexate affinity decrease: 176 fold
